Experimental data from ChEMBL document CHEMBL1158515, “Novel selective thiazoleacetic acids as CRTH2 antagonists developed from in silico derived hits. Part 1” (Bioorg Med Chem Lett, 2010).

Key:
[1] = molecular target: T1, Prostaglandin D2 receptor 2 (Homo sapiens, UniProt Q9Y5Y4); assay: Antagonist activity at human CRTH2 receptor expressed in HEK285-7 cells assessed as inhibition of beta arrestin translocation by bioluminescence resonance energy transfer assay; type: functional, cell-based
T1 sequence (Q9Y5Y4 whole entry): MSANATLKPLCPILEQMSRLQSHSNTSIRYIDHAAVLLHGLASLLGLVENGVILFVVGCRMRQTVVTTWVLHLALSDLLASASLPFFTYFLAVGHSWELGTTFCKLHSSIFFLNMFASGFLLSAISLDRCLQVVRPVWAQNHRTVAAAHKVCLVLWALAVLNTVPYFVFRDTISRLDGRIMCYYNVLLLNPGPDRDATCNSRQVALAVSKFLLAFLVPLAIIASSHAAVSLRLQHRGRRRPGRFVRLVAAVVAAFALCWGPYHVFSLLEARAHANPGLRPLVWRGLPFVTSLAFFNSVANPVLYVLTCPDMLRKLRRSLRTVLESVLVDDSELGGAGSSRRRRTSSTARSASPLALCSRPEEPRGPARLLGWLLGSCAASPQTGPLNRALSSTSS
Summary of the method: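 BRET2 readout in HEK385-7 cells transfected with CRTH2 (GFP2-β-arrestin2 acceptor, receptor-Rluc donor). Cells preincubated with antagonist 5 min with shaking, then PGD₂ added at a level eliciting about 75–80% of maximal agonist response, 5 min more. DeepBlueC coelenterazine injected; emission read 5 s later at 400 and 515 nm; signal = 515/400 ratio. IC50 derived.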

[2] = molecular target: T1, Prostaglandin D2 receptor 2; assay: Displacement of[3H]PGD2 from human CRTH2 receptor expressed in african green monkey COS7 cells; type: cell-based, COS-7
Summary of the method: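 Equilibrium competition binding against [³H]PGD₂ on stably transfected COS7 cells expressing human CRTH2. Nonspecific binding defined with […] unlabelled PGD₂. IC50 reported.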

[3] = molecular target: T2, Prostaglandin D2 receptor 2 (Homo sapiens) (UniProt Q9Y5Y4); assay: Antagonist activity at human CRTH2 receptor expressed in HEK285-7 cells assessed as inhibition of beta arrestin translocation by bioluminescence resonance energy transfer assay relative to control; type: functional, cell-based
T2 sequence (whole entry): T1 sequence (Q9Y5Y4 whole entry)
Summary of the method: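 Same BRET2 β-arrestin2 translocation format in CRTH2-transfected HEK385-7 cells: 5 min antagonist preincubation, then PGD₂ at about 75–80% of maximal agonist efficacy for 5 min, DeepBlueC coelenterazine, 515/400 nm ratio. Value is antagonist efficacy expressed as percent.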

| Compound | IC50 [1] | IC50 [2] | Efficacy [3] |
| --- | --- | --- | --- |
| COc1ccc(-c2ccccc2Cc2nc(-c3ccc(F)cc3)c(CC(=O)O)s2)cc1 | 0.27 µM | 0.072 µM | > 70% |
| O=C(O)Cc1sc(Cc2ccccc2-c2ccccc2)nc1-c1ccc(Cl)cc1 | 0.51 µM | 0.041 µM | > 70% |
| N#Cc1cccc(-c2ccccc2Cc2nc(-c3ccc(F)cc3)c(CC(=O)O)s2)c1 | > 100 µM | 0.34 µM | > 70% |
| O=C(O)Cc1sc(Nc2ccc3ccccc3c2)nc1-c1ccc(Oc2ccccc2)cc1 | 0.26 µM | 0.094 µM | 20% |
| O=C(O)Cc1sc(Cc2ccccc2-c2ccccc2)nc1-c1ccc(F)cc1 | 0.37 µM | 0.024 µM | > 70% |
| O=C(O)Cc1sc(-c2ccccc2)nc1-c1ccc(Cl)cc1 [FENTIAZAC] | 0.96 µM | 0.55 µM | > 70% |
| COc1ccc(-c2nc(Nc3ccccc3)sc2CC(=O)O)cc1 | 2.4 µM | 1.9 µM | > 70% |
| O=C(O)Cc1sc(Cc2ccccc2Oc2ccccc2)nc1-c1ccc(Cl)cc1 | > 100 µM | 0.16 µM | > 70% |
| O=C(O)Cc1sc(-c2ccc(F)cc2)nc1-c1ccccc1 | 3.7 µM | 1.5 µM | > 70% |
| O=C(O)Cc1sc(Nc2ccccc2)nc1-c1ccc(Oc2ccccc2)cc1 | 0.35 µM | 0.084 µM | > 70% |
| O=C(O)Cc1sc(Cc2ccccc2)nc1-c1ccc(Cl)cc1 | 4.1 µM | 0.18 µM | > 70% |
| O=C(O)Cc1sc(-c2ccccc2)nc1-c1ccc(-c2ccccc2)cc1 | 0.63 µM | 0.038 µM | > 70% |
| O=C(O)Cc1sc(Cc2ccccc2Br)nc1-c1ccc(F)cc1 | > 100 µM | 0.7 µM | > 70% |
| O=C(O)Cc1sc(Nc2ccccc2Cl)nc1-c1ccc(Oc2ccccc2)cc1 | > 100 µM | 0.13 µM | > 70% |
| COc1ccccc1Nc1nc(-c2ccc(-c3ccccc3)cc2)c(CC(=O)O)s1 | 1.9 µM | 0.31 µM | > 70% |
| COc1ccc(Nc2nc(-c3ccccc3)c(CC(=O)O)s2)cc1 | 1.5 µM | 0.94 µM | > 70% |
| CN(C)c1ccc(-c2nc(-c3ccc(Br)cc3)c(CC(=O)O)s2)cc1 | – | 0.46 µM | > 70% |
| COc1ccc(-c2nc(-c3ccc(OC)cc3)c(CC(=O)O)s2)cc1 | – | 4.1 µM | > 70% |
| COc1ccc(-c2nc(-c3ccccc3)sc2CC(=O)O)cc1 | 5 µM | 7 µM | > 70% |

| Compound | IC50 [1] | IC50 [2] | Efficacy [3] |
| --- | --- | --- | --- |
| COc1ccc(-c2nc(-c3ccc(Oc4ccccc4)cc3)sc2CC(=O)O)cc1 | 1.6 µM | 0.47 µM | > 70% |
| O=C(O)Cc1sc(Cc2ccccc2-c2cccc(OC(F)(F)F)c2)nc1-c1ccc(F)cc1 | > 100 µM | 0.16 µM | > 70% |
| O=C(O)Cc1sc(-c2ccc(Cl)cc2)nc1-c1ccccc1 | 1.6 µM | 0.99 µM | > 70% |
| COc1ccccc1Nc1nc(-c2ccc(F)cc2)c(CC(=O)O)s1 | 2.1 µM | 1.5 µM | > 70% |
| O=C(O)Cc1sc(-c2ccccc2)nc1-c1ccc(F)cc1 | 3.5 µM | 0.86 µM | > 70% |
| O=C(O)Cc1sc(Nc2ccccc2)nc1-c1ccc(-c2ccccc2)cc1 | 1.2 µM | 0.66 µM | > 70% |
| Cc1ccc(Nc2nc(-c3ccc(Cl)cc3)c(CC(=O)O)s2)cc1 | 0.56 µM | 0.75 µM | > 70% |
| O=C(O)Cc1sc(Nc2ccccc2)nc1-c1ccccc1 | 1.5 µM | 0.35 µM | > 70% |
| COc1ccc(-c2nc(-c3ccccc3)c(CC(=O)O)s2)cc1 | 1.7 µM | 0.82 µM | > 70% |
| COc1ccccc1Nc1nc(-c2ccc(Oc3ccccc3)cc2)c(CC(=O)O)s1 | 0.48 µM | 0.049 µM | > 70% |
| O=C(O)Cc1sc(Cc2ccc3ccccc3c2)nc1-c1ccc(Cl)cc1 | 0.57 µM | 0.041 µM | > 70% |
| O=C(O)Cc1sc(Nc2ccc(Cl)cc2)nc1-c1ccc(-c2ccccc2)cc1 | 3.8 µM | 0.94 µM | 20% |
| COc1ccc(-c2nc(-c3ccc(Cl)cc3)sc2CC(=O)O)cc1 | – | 0.21 µM | > 70% |
| O=C(O)Cc1sc(Nc2ccccc2)nc1-c1ccc(Cl)cc1 | 1.3 µM | 0.1 µM | > 70% |
| O=C(O)Cc1sc(Cc2ccc(Cl)cc2)nc1-c1ccc(Oc2ccccc2)cc1 | 0.066 µM | 0.0037 µM | > 70% |
| Cc1ccc(Cc2nc(-c3ccccc3)c(CC(=O)O)s2)cc1 | 1.8 µM | 0.25 µM | > 70% |
| O=C(O)Cc1sc(Nc2ccccc2)nc1-c1ccc(F)cc1 | 1.3 µM | 0.65 µM | > 70% |
| O=C(O)Cc1sc(Nc2ccc(Cl)cc2)nc1-c1ccc(F)cc1 | 1.9 µM | 0.96 µM | > 70% |

The next lines start with the values.

| IC50 [1] | IC50 [2] | Efficacy [3] | Compound |
| --- | --- | --- | --- |
| 0.73 µM | 0.45 µM | > 70% | COc1ccccc1Nc1nc(-c2ccc(Cl)cc2)c(CC(=O)O)s1 |
| 0.54 µM | 0.089 µM | > 70% | O=C(O)Cc1sc(Nc2ccc(F)cc2)nc1-c1ccc(Oc2ccccc2)cc1 |
| 1.1 µM | 0.7 µM | > 70% | O=C(O)Cc1sc(Nc2ccc(C(F)(F)F)cc2)nc1-c1ccc(Cl)cc1 |
| – | 1.4 µM | > 70% | CCc1ccc(-c2nc(-c3ccccc3OC)sc2CC(=O)O)cc1 |
| 0.85 µM | 0.36 µM | > 70% | COc1ccc(-c2nc(Cc3ccc(Cl)cc3)sc2CC(=O)O)cc1 |
| 0.58 µM | 0.088 µM | > 70% | O=C(O)Cc1sc(Cc2ccc(Cl)cc2)nc1-c1ccccc1 |
| 0.22 µM | 0.05 µM | > 70% | O=C(O)Cc1sc(Cc2ccc(Cl)cc2)nc1-c1ccc(Cl)cc1 |
| 0.66 µM | 0.16 µM | > 70% | O=C(O)Cc1sc(-c2ccc(Oc3ccccc3)cc2)nc1-c1ccccc1 |
| > 100 µM | 0.17 µM | > 70% | COc1ccccc1-c1ccccc1Cc1nc(-c2ccc(F)cc2)c(CC(=O)O)s1 |
| > 100 µM | 0.21 µM | > 70% | O=C(O)Cc1sc(Nc2ccccc2F)nc1-c1ccc(Oc2ccccc2)cc1 |
| – | 0.35 µM | > 70% | COc1ccccc1-c1nc(-c2ccc(Br)cc2)c(CC(=O)O)s1 |
| – | 0.99 µM | > 70% | Cc1ccc(-c2nc(-c3ccc(Cl)cc3)sc2CC(=O)O)c(C)c1 |
| 2.5 µM | 0.87 µM | > 70% | O=C(O)Cc1sc(-c2ccccc2)nc1-c1ccccc1 |
| 1.3 µM | 0.093 µM | > 70% | O=C(O)Cc1sc(-c2ccc(Oc3ccccc3)cc2)nc1-c1ccc(Cl)cc1 |
| 0.19 µM | 0.17 µM | 30% | N#Cc1ccc(-c2ccccc2Cc2nc(-c3ccc(F)cc3)c(CC(=O)O)s2)cc1 |
| 0.39 µM | 0.04 µM | > 70% | COc1cccc(-c2ccccc2Cc2nc(-c3ccc(F)cc3)c(CC(=O)O)s2)c1 |
| 16 µM | 1.2 µM | > 70% | CC(C)c1ccc(Nc2nc(-c3ccc(Cl)cc3)c(CC(=O)O)s2)cc1 |
| 0.18 µM | 0.14 µM | 30% | O=C(O)Cc1sc(Cc2ccccc2)nc1-c1ccc(F)cc1 |
| 0.35 µM | 1.3 µM | 50% | CCc1ccc(-c2nc(-c3ccccc3)sc2CC(=O)O)cc1 |
| 1.5 µM | 0.024 µM | > 70% | O=C(O)Cc1sc(Cc2ccccc2-c2ccc3c(c2)OCO3)nc1-c1ccc(F)cc1 |
| 3.8 µM | 0.33 µM | > 70% | COc1ccc(Cc2nc(-c3ccccc3)c(CC(=O)O)s2)cc1OC |
| – | 0.39 µM | > 70% | COc1ccc(-c2nc(-c3ccc(Br)cc3)c(CC(=O)O)s2)cc1 |
| 0.37 µM | 0.22 µM | > 70% | O=C(O)Cc1sc(Nc2ccc3ccccc3c2)nc1-c1ccc(Br)cc1 |
